Source: ChEMBL document CHEMBL5058577, “EUbOPEN Chemogenomics Library 2 (Multiplex)” (2022)

Tested on: Fibroblast
Experiment: Multiplex assay against human fibroblast
Type: toxicity, cell-based
How it was run: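 On a CQ1 microscope at 37°C and 5% CO2, live cells were imaged after compound addition. They had been stained at seeding with Hoechst33342, BioTracker Green Microtubule Cytoskeleton Dye, MitoTracker Red and Annexin V Alexa Fluor 680. CellPathfinder machine-learning gating assigned cells to Hoechst high-intensity objects or normal cells, normal cells to healthy, pyknosed or fragmented nuclei, and pyknosed cells to mitotic or apoptotic. Tubulin, mitochondrial-mass and membrane-permeability phenotypes are per cents of healthy-nucleus cells.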

[1] = 12 h, 1 µM, compound concentration 1 uM, replicate 1
[2] = 12 h, 1 µM, compound concentration 1 uM, replicate 2
[3] = 12 h, 10 µM, compound concentration 10 uM, replicate 1
[4] = 12 h, 10 µM, compound concentration 10 uM, replicate 2
[5] = 24 h, 1 µM, compound concentration 1 uM, replicate 1
[6] = 24 h, 1 µM, compound concentration 1 uM, replicate 2
[7] = 24 h, 10 µM, compound concentration 10 uM, replicate 1
[8] = 24 h, 10 µM, compound concentration 10 uM, replicate 2
[9] = 48 h, 1 µM, compound concentration 1 uM, replicate 1
[10] = 48 h, 1 µM, compound concentration 1 uM, replicate 2
[11] = 48 h, 10 µM, compound concentration 10 uM, replicate 1
[12] = 48 h, 10 µM, compound concentration 10 uM, replicate 2

Structure (SMILES): COc1cc(NC(=O)CCN2CCC(OC(=O)Nc3ccccc3-c3ccccc3)CC2)c(Cl)cc1CNC[C@H](O)c1ccc(O)c2[nH]c(=O)ccc12 [BATEFENTEROL]
- Population Apoptotic (%) [1]: 53%
- Population Fragmented Nuclei (%) [1]: 25%
- Population Healthy Nuclei (%) [1]: 58%
- Population Hoechst High Intensity Objects (%) [1]: 2%
- Population Membrane Permeable-Phenotype (%) [1]: 0%
- Population Mitochondria Different-Phenotype (%) [1]: 13%
- Population Mitotic Cells (%) [1]: 46%
- Population Normal (%) [1]: 97%
- Population Pyknosed Nuclei (%) [1]: 15%
- Population Tubulin-Different-Phenotype (%) [1]: 42%
- Total Cell Count [1]: 181
- Population Apoptotic (%) [2]: 37%
- Population Healthy Nuclei (%) [2]: 54%
- Population Hoechst High Intensity Objects (%) [2]: 3%
- Population Membrane Permeable-Phenotype (%) [2]: 3%
- Population Mitochondria Different-Phenotype (%) [2]: 7%
- Population Mitotic Cells (%) [2]: 62%
- Population Normal (%) [2]: 96%
- Population Pyknosed Nuclei (%) [2]: 20%
- Population Tubulin-Different-Phenotype (%) [2]: 50%
- Total Cell Count [2]: 124
- Population Apoptotic (%) [3]: 46%
- Population Fragmented Nuclei (%) [3]: 24%
- Population Healthy Nuclei (%) [3]: 59%
- Population Hoechst High Intensity Objects (%) [3]: 2%
- Population Membrane Permeable-Phenotype (%) [3]: 0%
- Population Mitochondria Different-Phenotype (%) [3]: 22%
- Population Mitotic Cells (%) [3]: 53%
- Population Normal (%) [3]: 97%
- Population Pyknosed Nuclei (%) [3]: 16%
- Population Tubulin-Different-Phenotype (%) [3]: 63%
- Total Cell Count [3]: 199
- Population Apoptotic (%) [4]: 41%
- Population Fragmented Nuclei (%) [4]: 44%
- Population Healthy Nuclei (%) [4]: 41%
- Population Membrane Permeable-Phenotype (%) [4]: 1%
- Population Mitochondria Different-Phenotype (%) [4]: 23%
- Population Mitotic Cells (%) [4]: 58%
- Population Pyknosed Nuclei (%) [4]: 13%
- Population Tubulin-Different-Phenotype (%) [4]: 84%
- Total Cell Count [4]: 128
- Population Apoptotic (%) [5]: 55%
- Population Fragmented Nuclei (%) [5]: 21%
- Population Healthy Nuclei (%) [5]: 62%
- Population Hoechst High Intensity Objects (%) [5]: 1%
- Population Membrane Permeable-Phenotype (%) [5]: 0%
- Population Mitochondria Different-Phenotype (%) [5]: 7%
- Population Mitotic Cells (%) [5]: 44%
- Population Normal (%) [5]: 98%
- Population Pyknosed Nuclei (%) [5]: 15%
- Population Tubulin-Different-Phenotype (%) [5]: 39%
- Total Cell Count [5]: 174
- Population Apoptotic (%) [6]: 50%
- Population Fragmented Nuclei (%) [6]: 26%
- Population Healthy Nuclei (%) [6]: 59%
- Population Hoechst High Intensity Objects (%) [6]: 2%
- Population Membrane Permeable-Phenotype (%) [6]: 3%
- Population Mitochondria Different-Phenotype (%) [6]: 10%
- Population Mitotic Cells (%) [6]: 50%
- Population Normal (%) [6]: 97%
- Population Pyknosed Nuclei (%) [6]: 14%
- Population Tubulin-Different-Phenotype (%) [6]: 57%
- Total Cell Count [6]: 131
- Population Apoptotic (%) [7]: 51%
- Population Fragmented Nuclei (%) [7]: 35%
- Population Healthy Nuclei (%) [7]: 53%
- Population Hoechst High Intensity Objects (%) [7]: 0%
- Population Membrane Permeable-Phenotype (%) [7]: 0%
- Population Mitochondria Different-Phenotype (%) [7]: 34%
- Population Mitotic Cells (%) [7]: 48%
- Population Normal (%) [7]: 99%
- Population Pyknosed Nuclei (%) [7]: 11%
- Population Tubulin-Different-Phenotype (%) [7]: 63%
- Total Cell Count [7]: 247
- Population Apoptotic (%) [8]: 81%
- Population Fragmented Nuclei (%) [8]: 46%
- Population Healthy Nuclei (%) [8]: 45%
- Population Hoechst High Intensity Objects (%) [8]: 1%
- Population Membrane Permeable-Phenotype (%) [8]: 1%
- Population Mitochondria Different-Phenotype (%) [8]: 14%
- Population Mitotic Cells (%) [8]: 18%
- Population Normal (%) [8]: 98%
- Population Pyknosed Nuclei (%) [8]: 8%
- Population Tubulin-Different-Phenotype (%) [8]: 80%
- Total Cell Count [8]: 136
- Population Apoptotic (%) [9]: 62%
- Population Fragmented Nuclei (%) [9]: 23%
- Population Healthy Nuclei (%) [9]: 54%
- Population Hoechst High Intensity Objects (%) [9]: 3%
- Population Membrane Permeable-Phenotype (%) [9]: 0%
- Population Mitochondria Different-Phenotype (%) [9]: 18%
- Population Mitotic Cells (%) [9]: 37%
- Population Normal (%) [9]: 96%
- Population Pyknosed Nuclei (%) [9]: 22%
- Population Tubulin-Different-Phenotype (%) [9]: 53%
- Total Cell Count [9]: 185
- Population Apoptotic (%) [10]: 66%
- Population Fragmented Nuclei (%) [10]: 29%
- Population Healthy Nuclei (%) [10]: 56%
- Population Membrane Permeable-Phenotype (%) [10]: 4%
- Population Mitochondria Different-Phenotype (%) [10]: 14%
- Population Mitotic Cells (%) [10]: 33%
- Population Pyknosed Nuclei (%) [10]: 14%
- Population Tubulin-Different-Phenotype (%) [10]: 70%
- Total Cell Count [10]: 130
- Population Apoptotic (%) [11]: 74%
- Population Fragmented Nuclei (%) [11]: 22%
- Population Healthy Nuclei (%) [11]: 54%
- Population Hoechst High Intensity Objects (%) [11]: 1%
- Population Membrane Permeable-Phenotype (%) [11]: 0%
- Population Mitochondria Different-Phenotype (%) [11]: 45%
- Population Mitotic Cells (%) [11]: 25%
- Population Normal (%) [11]: 98%
- Population Pyknosed Nuclei (%) [11]: 22%
- Population Tubulin-Different-Phenotype (%) [11]: 77%
- Total Cell Count [11]: 213
- Population Apoptotic (%) [12]: 88%
- Population Fragmented Nuclei (%) [12]: 45%
- Population Healthy Nuclei (%) [12]: 48%
- Population Hoechst High Intensity Objects (%) [12]: 0%
- Population Membrane Permeable-Phenotype (%) [12]: 1%
- Population Mitochondria Different-Phenotype (%) [12]: 15%
- Population Mitotic Cells (%) [12]: 11%
- Population Normal (%) [12]: 99%
- Population Pyknosed Nuclei (%) [12]: 6%
- Population Tubulin-Different-Phenotype (%) [12]: 76%
- Total Cell Count [12]: 144
